Our source for the inhibition, Activity and IC50 values is ChEMBL document CHEMBL1765057, “Pyrazolo[4,3-d]pyrimidine bioisostere of roscovitine: evaluation of a novel selective inhibitor of cyclin-dependent kinases with antiproliferative activity” (J Med Chem, 2011).

Active and inactive are the calls of the source. The calls are words filed in the database; no cut-off is given here.

The target in assay [1] is Glycogen synthase kinase-3 alpha (Homo sapiens) (UniProt P49840). Briefly: Inhibition of human recombinant GSK3A at 10 uM.
For assay [2], the target named is MAP kinase-activated protein kinase 5 (Homo sapiens) (UniProt Q8IW41). Briefly: Inhibition of human recombinant PRAK at 10 uM.
In assay [3] the target is T1, Retinoblastoma-associated protein (Homo sapiens) (UniProt P06400).
T1 sequence (whole entry): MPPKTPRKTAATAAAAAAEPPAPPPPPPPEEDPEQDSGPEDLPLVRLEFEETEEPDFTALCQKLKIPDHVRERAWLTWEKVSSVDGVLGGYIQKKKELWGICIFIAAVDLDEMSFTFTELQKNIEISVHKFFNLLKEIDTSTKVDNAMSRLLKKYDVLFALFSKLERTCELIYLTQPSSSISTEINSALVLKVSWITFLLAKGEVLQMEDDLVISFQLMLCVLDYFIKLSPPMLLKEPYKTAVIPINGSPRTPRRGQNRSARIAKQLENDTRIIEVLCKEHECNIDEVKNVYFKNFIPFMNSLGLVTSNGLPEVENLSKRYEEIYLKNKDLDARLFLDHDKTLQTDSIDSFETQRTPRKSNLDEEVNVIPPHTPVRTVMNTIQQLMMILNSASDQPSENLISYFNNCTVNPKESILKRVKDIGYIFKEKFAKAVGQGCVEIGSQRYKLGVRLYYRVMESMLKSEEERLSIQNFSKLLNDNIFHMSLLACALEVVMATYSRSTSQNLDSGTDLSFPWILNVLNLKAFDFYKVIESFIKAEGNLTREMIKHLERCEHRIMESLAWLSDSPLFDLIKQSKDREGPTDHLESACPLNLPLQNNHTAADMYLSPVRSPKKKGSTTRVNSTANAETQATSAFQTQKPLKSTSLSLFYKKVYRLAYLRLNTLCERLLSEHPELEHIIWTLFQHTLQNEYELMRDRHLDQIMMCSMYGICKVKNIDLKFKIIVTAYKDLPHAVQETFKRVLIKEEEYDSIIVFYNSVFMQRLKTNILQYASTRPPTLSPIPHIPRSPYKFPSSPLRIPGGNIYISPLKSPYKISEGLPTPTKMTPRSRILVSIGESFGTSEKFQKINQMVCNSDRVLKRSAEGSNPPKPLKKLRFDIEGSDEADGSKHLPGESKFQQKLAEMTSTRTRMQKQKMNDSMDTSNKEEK
Briefly: Inhibition of retinoblastoma protein in human MCF7 cells assessed as reduction of cyclin E level at 2.5 to 40 uM after 24 hrs by immunoblotting. Format: cell-based. Put shortly: (§1)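 Asynchronous, exponentially growing MCF-7 cells were exposed 24 h to a range of concentrations. Total lysates were made in Laemmli buffer, run on SDS-PAGE and blotted to nitrocellulose. Membranes were probed overnight at 4 °C with specific or phosphospecific antibodies (pRb S249/T252, S780, S795, S807/811), with tubulin as loading control and ECL detection.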

Assay [4] deals with MCF7. Briefly: Cell cycle arrest in human MCF7 cells assessed as accumulation at G1 phase after 24 hrs using propidium iodide and BrdU staining by flow cytometry. Format: functional, cell-based. Put shortly:
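Subconfluent cells treated 24 h at varying concentrations, pulsed with 10 μM BrdU for 30 min at 37 °C, then trypsinized, fixed in ice-cold 70% ethanol and DNA denatured in 2 M HCl. After staining with fluorescein anti-BrdU (1:50), propidium iodide (0.1 mg/mL) and RNase A (0.5 mg/mL), cells were read by flow cytometry with a 488 nm laser.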

For assay [5], the target named is T1, Retinoblastoma-associated protein (Homo sapiens). The experiment in a line: Inhibition of retinoblastoma protein in human MCF7 cells assessed as reduction of CDK6 level at 2.5 to 40 uM after 24 hrs by immunoblotting. Format: cell-based. The procedure, abridged: as §1
The target is the same in assay [6]. Briefly: Inhibition of retinoblastoma protein in human MCF7 cells assessed as reduction of CDK4 level at 2.5 to 40 uM after 24 hrs by immunoblotting. Format: cell-based. The procedure, abridged:
as §1

The next assay deals with HOS. The experiment in a line: Cytotoxicity against human HOS cells after 72 hrs by fluoroskan ascent microplate reader analysis. It is filed as functional, cell-based. The procedure, abridged:
(§2)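 Cells were grown in DMEM with 10% FCS and 4 mM glutamine at 37 °C under CO2, then plated at densities suited to each line. Compounds were added as 3-fold dilutions in triplicate for 72 h.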

Assay [7] relates to RPMI-8226. Briefly: Induction of apoptosis in human RPMI8226 cells assessed as increase in caspase3 activation after 24 hrs by immunoblot analysis. Format: functional, cell-based.
The next assay has as its system K562. Briefly: Cytotoxicity against human K562 cells after 72 hrs by fluoroskan ascent microplate reader analysis. It is filed as functional, cell-based. The following applies: K562, 72 h. The procedure, abridged: as §2
Assay [8] addresses Cellular tumor antigen p53 (Homo sapiens) (UniProt P04637). Briefly: Induction of p53-dependent transcriptional activity in human MCF7 cells assessed as increase of p21 WAF1 level at 10 uM after 24 hrs by immunofluorescence assay. The following applies: in the assay text read “by immunoblotting analysis” for “by immunofluorescence assay”. It is filed as cell-based. The procedure, abridged: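 MCF-7 cells were exposed 24 h to 10 μM. Total lysates were made in Laemmli buffer, run on SDS-PAGE and blotted to nitrocellulose, then probed with antibodies to p53, p21WAF1 and Mdm-2, with peroxidase secondary and ECL detection.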

Assay [9] deals with RPMI-8226. The experiment in a line: Induction of apoptosis in human RPMI8226 cells assessed as down-regulation of Mcl-1 after 24 hrs by immunoblot analysis. It is filed as functional, cell-based. The procedure, abridged: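 RPMI-8226 cells were treated continuously for 24 h, and total lysates were made in Laemmli buffer, run on SDS-PAGE and blotted to nitrocellulose. Loading was checked with Ponceau-S. Membranes were blocked in milk or BSA, probed overnight at 4 °C with antibodies to PARP, caspase-3 and Mcl-1, then peroxidase secondary (1:2000), with ECL detection.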

The next assay has as its system HL-60. The experiment in a line: Cytotoxicity against human HL60 cells after 72 hrs by fluoroskan ascent microplate reader analysis. It is filed as functional, cell-based. Conditions: HL-60, 72 h. Put shortly:
as §2

In assay [10] the test system is RPMI-8226. Briefly: Cell cycle arrest in human RPMI8226 cells assessed as decrease in S phase cell population after 24 hrs using propidium iodide and BrdU staining by flow cytometry. Format: functional, cell-based. The procedure, abridged:
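Asynchronously growing RPMI-8226 multiple myeloma cells were exposed for 24 h. Cells were double-stained with propidium iodide and BrdU and analysed by flow cytometry for G1, S, G2/M and BrdU-positive fractions. The subG1 population was taken as indicative of apoptosis.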

For another assay, the system named is HBL-100. The experiment in a line: Cytotoxicity against human HBL100 cells after 72 hrs by fluoroskan ascent microplate reader analysis. Format: functional, cell-based. Conditions: HBL-100, 72 h. The procedure, abridged:
as §2

Assay [11] has as its system MCF7. The experiment in a line: Cell cycle arrest in human MCF7 cells assessed as decrease in S phase cell population after 24 hrs using propidium iodide and BrdU staining by flow cytometry. It is filed as functional, cell-based. The procedure, abridged:
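Subconfluent MCF-7 cells were treated for 24 h at a range of concentrations. They were pulse-labelled with 10 μM BrdU for 30 min at 37 °C, then trypsinized and fixed in ice-cold 70% ethanol. DNA was denatured in 2 M HCl and neutralized with borate. Cells were stained with fluorescein anti-BrdU and with propidium iodide plus RNase A, then analysed by flow cytometry at 488 nm.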

For assay [12], the target named is T1, Retinoblastoma-associated protein (Homo sapiens). The experiment in a line: Inhibition of retinoblastoma protein in human MCF7 cells assessed as reduction of cyclin A level at 2.5 to 40 uM after 24 hrs by immunoblotting. It is filed as cell-based. The procedure, abridged: as §1
Assay [13] concerns the target CDK9/cyclin T1 (Homo sapiens) (UniProt O60563+P50750). The experiment in a line: Inhibition of human recombinant CDK9/cyclin T1 at 10 uM. Format: protein-complex assay.
Assay [14] concerns the target Dual specificity mitogen-activated protein kinase kinase 1 (Homo sapiens) (UniProt Q02750). Briefly: Inhibition of human recombinant MEK1 at 10 uM.

Chain of Cellular tumor antigen p53 (Homo sapiens) (P04637 whole entry, looked up): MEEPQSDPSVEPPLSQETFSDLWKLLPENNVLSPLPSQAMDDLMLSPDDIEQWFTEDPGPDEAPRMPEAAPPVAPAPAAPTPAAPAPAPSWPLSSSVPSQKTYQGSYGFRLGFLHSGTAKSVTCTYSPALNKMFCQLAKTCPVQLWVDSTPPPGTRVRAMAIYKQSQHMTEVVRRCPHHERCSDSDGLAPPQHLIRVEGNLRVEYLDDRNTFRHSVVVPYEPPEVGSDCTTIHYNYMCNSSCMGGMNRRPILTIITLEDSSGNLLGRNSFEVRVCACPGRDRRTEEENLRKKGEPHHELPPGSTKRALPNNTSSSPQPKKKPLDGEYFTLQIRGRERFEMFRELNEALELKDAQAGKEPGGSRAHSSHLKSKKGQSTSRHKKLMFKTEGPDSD
Chain of MAP kinase-activated protein kinase 5 (Homo sapiens) (Q8IW41 whole entry): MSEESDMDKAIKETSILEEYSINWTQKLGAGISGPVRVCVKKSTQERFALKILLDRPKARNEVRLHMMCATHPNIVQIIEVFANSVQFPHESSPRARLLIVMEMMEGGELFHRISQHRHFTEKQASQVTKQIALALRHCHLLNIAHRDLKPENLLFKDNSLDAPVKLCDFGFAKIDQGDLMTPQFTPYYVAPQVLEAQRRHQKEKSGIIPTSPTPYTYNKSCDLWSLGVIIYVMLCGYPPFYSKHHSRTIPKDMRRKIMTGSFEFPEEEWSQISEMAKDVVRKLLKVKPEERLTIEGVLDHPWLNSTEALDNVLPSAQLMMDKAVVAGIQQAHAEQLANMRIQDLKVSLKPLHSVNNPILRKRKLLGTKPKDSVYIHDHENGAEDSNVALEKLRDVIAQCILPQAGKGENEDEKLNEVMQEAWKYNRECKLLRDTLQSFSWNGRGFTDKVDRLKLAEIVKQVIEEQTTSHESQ
Chain of Dual specificity mitogen-activated protein kinase kinase 1 (Homo sapiens) (Q02750 whole entry): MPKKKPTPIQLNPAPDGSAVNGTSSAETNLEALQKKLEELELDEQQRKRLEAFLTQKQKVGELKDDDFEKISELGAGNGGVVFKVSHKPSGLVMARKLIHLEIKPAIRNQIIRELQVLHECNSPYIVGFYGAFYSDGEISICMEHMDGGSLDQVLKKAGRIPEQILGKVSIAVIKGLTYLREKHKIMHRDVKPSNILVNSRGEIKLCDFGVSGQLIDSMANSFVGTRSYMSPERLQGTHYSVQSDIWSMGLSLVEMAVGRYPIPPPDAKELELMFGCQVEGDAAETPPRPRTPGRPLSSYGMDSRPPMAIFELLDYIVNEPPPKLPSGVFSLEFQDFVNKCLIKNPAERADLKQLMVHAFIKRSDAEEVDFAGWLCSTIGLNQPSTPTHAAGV
Chain of Glycogen synthase kinase-3 alpha (Homo sapiens) (P49840 2-483 limits assumed): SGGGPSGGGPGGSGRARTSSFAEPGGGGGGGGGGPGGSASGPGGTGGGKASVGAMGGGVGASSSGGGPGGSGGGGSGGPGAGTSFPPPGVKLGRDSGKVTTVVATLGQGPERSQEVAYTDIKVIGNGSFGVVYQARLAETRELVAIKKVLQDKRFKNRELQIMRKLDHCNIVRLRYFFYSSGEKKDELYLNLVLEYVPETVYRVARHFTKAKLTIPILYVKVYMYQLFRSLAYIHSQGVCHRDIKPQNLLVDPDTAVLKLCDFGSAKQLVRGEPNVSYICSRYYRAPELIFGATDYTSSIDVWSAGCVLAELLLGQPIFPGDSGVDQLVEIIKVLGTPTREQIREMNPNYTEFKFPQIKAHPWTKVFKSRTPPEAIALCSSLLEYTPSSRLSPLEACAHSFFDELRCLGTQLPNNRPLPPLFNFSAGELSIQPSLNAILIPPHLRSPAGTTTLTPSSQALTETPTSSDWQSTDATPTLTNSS

Turning to `CC[C@H](CO)Nc1nc(NCc2ccccc2)c2[nH]nc(C(C)C)c2n1`, the inhibition in [1] worked out at 32%; in assay [2] it was 30%; in [13] it was 90%; in assay [14], 58%. Also, the inhibition result in assay [3], in assay [5] and in [12] was “inactive” in each case. Moreover, the result in the assay on MCF7 [4] was inactive. The inhibition result in assay [6] is “Active”. Further, the IC50 in the assay with HOS came to 7.5 µM; in the assay on K562 it was 7.7 µM; in the assay with HL-60 it was 7.1 µM; in the assay with HBL-100, 11.3 µM. Besides, the result (with RPMI-8226 [7]; in [8]; in the assay on RPMI-8226 [9]; with RPMI-8226 [10]; in the assay on MCF7 [11]) was Active.
